# Measurements published in PMC6510378 (Clinical and Translational Science, 2019).
# Experiments:
# [1] = tested on: models of neuropathic and dysfunctional pain; conditions: rats; cited from earlier work
# [2] = Urine PK, 10-mg, 20-mg and 50-mg cohorts; type: in vivo, human; conditions: parent ASP3662
# In short: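 Urine drug concentration was measured by validated HPLC-MS/MS. Subjects were healthy young Japanese, young non-Japanese and elderly non-Japanese adults given oral doses of 10, 20 or 50 mg: single dose day 1, 4-day washout, then once daily on days 5–18. Dosing was fasted on PK days.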
# [3] = Safety and tolerability, MAD study; type: in vivo, human; conditions: for Any TEAE / Drug-related TEAE / Number of TEAEs / Number of drug-related TEAEs / TEAE: Constipation / TEAE: Gastrointestinal disorders / TEAE: General disorders and administration site conditions / TEAE: Headache / TEAE: Medical device site reaction / TEAE: Nervous system disorders / TEAE: Skin and subcutaneous tissue disorders: MAD study
# In short: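 Safety was assessed from treatment-emergent adverse events: nature, frequency, severity, onset/offset and relatedness to study drug, coded by MedDRA system organ class. Also assessed were haematology, serum chemistry, urinalysis, physical examination with vital signs, and ECGs. CNS scales used were Bond and Lader VAS, ARCI-49 and Profile of Mood States. Data were summarized descriptively.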
# MAD study part 1 = type: in vivo, human
# In short: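 Healthy young Japanese, young non-Japanese and elderly non-Japanese adults got a single oral dose (10, 20 or 50 mg) or placebo on day 1. After a 4-day washout, dosing was once daily on days 5–18. PK-day doses were taken with 240 mL water after a 10-hour fast, with no food for 4 h. Plasma drug was measured by validated HPLC-MS/MS. Values below the limit of quantification were set to zero.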
# [4] = MAD part 1, day 1 single dose 10 mg, young Japanese, n=8
# [5] = MAD part 1, day 1 single dose 20 mg, elderly non-Japanese, n=9
# [6] = MAD part 1, day 1 single dose 20 mg, young Japanese, n=8
# [7] = MAD part 1, day 1 single dose 20 mg, young non-Japanese, n=8
# [8] = MAD part 1, day 1 single dose 50 mg, young Japanese, n=8
# [9] = MAD part 1, day 1 single dose 50 mg, young non-Japanese, n=8
# [10] = MAD part 1, day 18 multiple dose q.d. 14 days 10 mg, young Japanese, n=8
# [11] = MAD part 1, day 18 multiple dose q.d. 14 days 20 mg, elderly non-Japanese, n=9
# [12] = MAD part 1, day 18 multiple dose q.d. 14 days 20 mg, young Japanese, n=8
# [13] = MAD part 1, day 18 multiple dose q.d. 14 days 20 mg, young non-Japanese, n=8
# [14] = MAD part 1, day 18 multiple dose q.d. 14 days 50 mg, young Japanese, n=8
# [15] = MAD part 1, day 18 multiple dose q.d. 14 days 50 mg, young non-Japanese, n=7
smiles,measurement,setting,value
Cn1c(-c2ccc(C(N)=O)cc2F)nnc1C(C)(C)Oc1c(F)cc(Cl)cc1F [ASP3662],analgesic effects,[1],significant analgesic effects
same,amount recovered from urine,[2],< 0.3 % of the administered dose
same,subjects with TEAE headache,"[3]; MAD part 2, 0.2 mg",2 n
same,subjects with TEAE headache,"[3]; MAD part 2, 0.4 mg",1 n
same,subjects with TEAE headache,"[3]; MAD part 2, 0.7 mg",1 n
same,subjects with TEAE headache,"[3]; MAD part 2, 2 mg",1 n
same,Any TEAE,"[3]; 10 mg, n=8",3 (37.5) n (%)
same,Drug-related TEAE,"[3]; 10 mg, n=8",2 (25.0) n (%)
same,Number of TEAEs,"[3]; 10 mg, n=8",3
same,Number of drug-related TEAEs,"[3]; 10 mg, n=8",2
same,TEAE: Constipation,"[3]; 10 mg, n=8",0 n (%)
same,TEAE: Gastrointestinal disorders,"[3]; 10 mg, n=8",0 n (%)
same,TEAE: General disorders and administration site conditions,"[3]; 10 mg, n=8",0 n (%)
same,TEAE: Headache,"[3]; 10 mg, n=8",0 n (%)
same,TEAE: Medical device site reaction,"[3]; 10 mg, n=8",0 n (%)
same,TEAE: Nervous system disorders,"[3]; 10 mg, n=8",0 n (%)
same,TEAE: Skin and subcutaneous tissue disorders,"[3]; 10 mg, n=8",1 (12.5) n (%)
same,Any TEAE,"[3]; 20 mg, n=25",14 (56.0) n (%)
same,Drug-related TEAE,"[3]; 20 mg, n=25",9 (36.0) n (%)
same,Number of TEAEs,"[3]; 20 mg, n=25",21
same,Number of drug-related TEAEs,"[3]; 20 mg, n=25",12
same,TEAE: Constipation,"[3]; 20 mg, n=25",1 (4.0) n (%)
same,TEAE: Gastrointestinal disorders,"[3]; 20 mg, n=25",1 (4.0) n (%)
same,TEAE: General disorders and administration site conditions,"[3]; 20 mg, n=25",3 (12.0) n (%)
same,TEAE: Headache,"[3]; 20 mg, n=25",5 (20.0) n (%)
same,TEAE: Medical device site reaction,"[3]; 20 mg, n=25",2 (8.0) n (%)
same,TEAE: Nervous system disorders,"[3]; 20 mg, n=25",9 (36.0) n (%)
same,TEAE: Skin and subcutaneous tissue disorders,"[3]; 20 mg, n=25",0 n (%)
same,Any TEAE,"[3]; 50 mg, n=16",6 (37.5) n (%)
same,Drug-related TEAE,"[3]; 50 mg, n=16",4 (25.0) n (%)
same,Number of TEAEs,"[3]; 50 mg, n=16",12
same,Number of drug-related TEAEs,"[3]; 50 mg, n=16",6
same,TEAE: Constipation,"[3]; 50 mg, n=16",2 (12.5) n (%)
same,TEAE: Gastrointestinal disorders,"[3]; 50 mg, n=16",2 (12.5) n (%)
same,TEAE: General disorders and administration site conditions,"[3]; 50 mg, n=16",1 (6.3) n (%)
same,TEAE: Headache,"[3]; 50 mg, n=16",3 (18.8) n (%)
same,TEAE: Medical device site reaction,"[3]; 50 mg, n=16",1 (6.3) n (%)
same,TEAE: Nervous system disorders,"[3]; 50 mg, n=16",3 (18.8) n (%)
same,TEAE: Skin and subcutaneous tissue disorders,"[3]; 50 mg, n=16",2 (12.5) n (%)
same,Any TEAE,"[3]; ASP3662 total (10-50 mg), n=49",23 (46.9) n (%)
same,Drug-related TEAE,"[3]; ASP3662 total (10-50 mg), n=49",15 (30.6) n (%)
same,Number of TEAEs,"[3]; ASP3662 total (10-50 mg), n=49",36
same,Number of drug-related TEAEs,"[3]; ASP3662 total (10-50 mg), n=49",20
same,TEAE: Constipation,"[3]; ASP3662 total (10-50 mg), n=49",3 (6.1) n (%)
same,TEAE: Gastrointestinal disorders,"[3]; ASP3662 total (10-50 mg), n=49",3 (6.1) n (%)
same,TEAE: General disorders and administration site conditions,"[3]; ASP3662 total (10-50 mg), n=49",4 (8.2) n (%)
same,TEAE: Headache,"[3]; ASP3662 total (10-50 mg), n=49",8 (16.3) n (%)
same,TEAE: Medical device site reaction,"[3]; ASP3662 total (10-50 mg), n=49",3 (6.1) n (%)
same,TEAE: Nervous system disorders,"[3]; ASP3662 total (10-50 mg), n=49",12 (24.5) n (%)
same,TEAE: Skin and subcutaneous tissue disorders,"[3]; ASP3662 total (10-50 mg), n=49",3 (6.1) n (%)
same,"deaths, TEAEs leading to discontinuation, serious or drug-related TEAEs",[3]; both SAD and MAD studies,"No deaths, TEAEs leading to discontinuation, serious TEAEs"
same,potentially clinically significant orthostatic pulse rate measurements,[3]; elderly subjects who received ASP3662,44.4%
same,overall safety and tolerability,[3]; multiple oral doses up to 50 mg for 14 days,safe and well tolerated
same,"CL/F, Mean (SD)",MAD study part 1; [4],9.254 (4.086) L/hour
same,"CL/F, Median",MAD study part 1; [4],7.651 L/h
same,"CL/F, Min–max",MAD study part 1; [4],5.05 to 15.3 L/h
same,"CL/F, Mean (SD)",MAD study part 1; [5],6.99 (2.152) L/hour
same,"CL/F, Median",MAD study part 1; [5],6.567 L/h
same,"CL/F, Min–max",MAD study part 1; [5],3.8 to 10.4 L/h
same,"CL/F, Mean (SD)",MAD study part 1; [6],9.993 (2.926) L/hour
same,"CL/F, Median",MAD study part 1; [6],9.182 L/h
same,"CL/F, Min–max",MAD study part 1; [6],6.03 to 15.0 L/h
same,"CL/F, Mean (SD)",MAD study part 1; [7],7.412 (2.61) L/hour
same,"CL/F, Median",MAD study part 1; [7],7.279 L/h
same,"CL/F, Min–max",MAD study part 1; [7],4.33 to 11.7 L/h
same,"CL/F, Mean (SD)",MAD study part 1; [8],6.758 (1.787) L/hour
same,"CL/F, Median",MAD study part 1; [8],6.240 L/h
same,"CL/F, Min–max",MAD study part 1; [8],4.30 to 9.40 L/h
same,"CL/F, Mean (SD)",MAD study part 1; [9],7.005 (2.789) L/hour
same,"CL/F, Median",MAD study part 1; [9],7.259 L/h
same,"CL/F, Min–max",MAD study part 1; [9],2.53 to 10.1 L/h
same,"CL/F, Mean (SD)",MAD study part 1; [10],6.07 (2.591) L/hour
same,"CL/F, Median",MAD study part 1; [10],5.708 L/h
same,"CL/F, Min–max",MAD study part 1; [10],3.02 to 9.87 L/h
same,"Ctrough, Mean (SD)",MAD study part 1; [10],37.65 (30.42) ng/mL
same,"Ctrough, Median",MAD study part 1; [10],24.76 ng/mL
same,"Ctrough, Min–max",MAD study part 1; [10],13.5 to 84.0 ng/mL
same,"CL/F, Mean (SD)",MAD study part 1; [11],5.675 (1.649) L/hour
same,"CL/F, Median",MAD study part 1; [11],5.675 L/h
same,"CL/F, Min–max",MAD study part 1; [11],2.81 to 8.51 L/h
same,"Ctrough, Mean (SD)",MAD study part 1; [11],63.58 (49.38) ng/mL
same,"Ctrough, Median",MAD study part 1; [11],52.25 ng/mL
same,"Ctrough, Min–max",MAD study part 1; [11],26.1 to 184 ng/mL
same,"CL/F, Mean (SD)",MAD study part 1; [12],8.322 (2.562) L/hour
same,"CL/F, Median",MAD study part 1; [12],8.117 L/h
same,"CL/F, Min–max",MAD study part 1; [12],4.47 to 13.5 L/h
same,"Ctrough, Mean (SD)",MAD study part 1; [12],34.01 (24.86) ng/mL
same,"Ctrough, Median",MAD study part 1; [12],26.35 ng/mL
same,"Ctrough, Min–max",MAD study part 1; [12],13.7 to 92.1 ng/mL
same,"CL/F, Mean (SD)",MAD study part 1; [13],6.487 (2.372) L/hour
same,"CL/F, Median",MAD study part 1; [13],6.473 L/h
same,"CL/F, Min–max",MAD study part 1; [13],3.64 to 10.3 L/h
same,"Ctrough, Mean (SD)",MAD study part 1; [13],58.68 (40.91) ng/mL
same,"Ctrough, Median",MAD study part 1; [13],42.71 ng/mL
same,"Ctrough, Min–max",MAD study part 1; [13],19.9 to 132 ng/mL
same,"CL/F, Mean (SD)",MAD study part 1; [14],10.46 (12.75) L/hour
same,"CL/F, Median",MAD study part 1; [14],6.58 L/h
same,"CL/F, Min–max",MAD study part 1; [14],3.80 to 41.8 L/h
same,"Ctrough, Mean (SD)",MAD study part 1; [14],115.3 (59.73) ng/mL
same,"Ctrough, Median",MAD study part 1; [14],103.3 ng/mL
same,"Ctrough, Min–max",MAD study part 1; [14],21.0 to 223 ng/mL
same,"CL/F, Mean (SD)",MAD study part 1; [15],5.507 (2.275) L/hour
same,"CL/F, Median",MAD study part 1; [15],5.607 L/h
same,"CL/F, Min–max",MAD study part 1; [15],1.86 to 8.76 L/h
same,"Ctrough, Mean (SD)",MAD study part 1; [15],261.3 (267.1) ng/mL
same,"Ctrough, Median",MAD study part 1; [15],175.2 ng/mL
same,"Ctrough, Min–max",MAD study part 1; [15],60.4 to 841 ng/mL
